Assay [1] deals with T1, Transient receptor potential cation channel subfamily V member 1 (Homo sapiens, UniProt Q8NER1). Description: Displacement of [3H]RTX from human TRPV1 expressed in HEK293 cells. The assay is classed as cell-based. A digest of the protocol: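 Membranes from hTRPV1/HEK293 cells, prepared in HEPES buffer pH 7.4 (20 mM HEPES, NaCl, sucrose, MgCl2, CaCl2, KCl). Incubated 60 min at 37 °C with 0.3–0.6 nM [3H]-RTX. Samples cooled on ice, alpha-acid glycoprotein added, then centrifuged and pellets counted by scintillation. Nonspecific binding defined with 200 nM unlabeled RTX. Reported as Ki.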
T1 sequence (Q8NER1 whole entry): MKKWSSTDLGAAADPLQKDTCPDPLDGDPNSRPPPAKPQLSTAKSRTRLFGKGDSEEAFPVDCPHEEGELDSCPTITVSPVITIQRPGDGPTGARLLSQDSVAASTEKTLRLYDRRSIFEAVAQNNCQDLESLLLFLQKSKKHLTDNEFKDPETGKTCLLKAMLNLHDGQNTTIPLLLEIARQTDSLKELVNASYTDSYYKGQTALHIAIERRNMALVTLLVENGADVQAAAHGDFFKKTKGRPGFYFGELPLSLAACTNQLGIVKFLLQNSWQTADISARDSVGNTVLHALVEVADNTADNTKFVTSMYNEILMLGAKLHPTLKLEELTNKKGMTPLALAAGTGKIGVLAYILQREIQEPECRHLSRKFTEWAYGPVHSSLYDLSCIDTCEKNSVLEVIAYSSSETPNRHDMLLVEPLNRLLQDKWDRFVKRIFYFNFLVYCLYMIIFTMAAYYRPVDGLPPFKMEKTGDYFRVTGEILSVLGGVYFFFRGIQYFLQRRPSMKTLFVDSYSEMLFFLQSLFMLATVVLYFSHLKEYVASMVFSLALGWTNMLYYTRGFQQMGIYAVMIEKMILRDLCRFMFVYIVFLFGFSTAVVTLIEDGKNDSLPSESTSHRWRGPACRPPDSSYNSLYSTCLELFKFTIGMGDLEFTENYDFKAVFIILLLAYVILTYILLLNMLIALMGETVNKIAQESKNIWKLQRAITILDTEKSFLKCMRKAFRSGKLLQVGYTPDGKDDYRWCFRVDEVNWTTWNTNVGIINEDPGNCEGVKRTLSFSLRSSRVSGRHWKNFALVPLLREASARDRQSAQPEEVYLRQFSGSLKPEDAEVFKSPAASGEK

The target in assay [2] is T1, Transient receptor potential cation channel subfamily V member 1. The assay is described as follows: Antagonist activity at human recombinant TRPV1 expressed in HEK293 cells assessed as inhibition of capsaicin-induced calcium by FLIPR method. It is filed as functional, cell-based. A digest of the protocol:
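Stably transfected hTRPV1/HEK293 cells grown on poly-D-lysine for 2 days, then loaded with Fluo-3/AM for 1 h. Each well receives a single compound concentration. Intracellular Ca2+ is read by FLIPR for 3 min before capsaicin is added at a final 15 nM to fully activate TRPV1. Antagonist potency is reported as IC50.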

`O=C(Nc1cccc2cnccc12)NC1CCc2cc(F)ccc2C1CC1CC1` (centres undefined) showed a Ki in assay [1] of 0.8 nM. The IC50 in assay [2] was 350 nM.

For `O=C(Nc1cccc2cnccc12)NC1CCc2cc(O)ccc2C1Cc1ccccc1` (centres undefined), the IC50 in assay [2] is 200 nM.

For `COc1ccc(CC2c3ccc(OC)cc3CCC2NC(=O)Nc2cccc3cnccc23)cc1` (centres undefined), in assay [1], the inhibition constant Ki is 8 nM. Moreover, the IC50 in assay [2] came out at 36 nM.

For `O=C(Nc1cccc2ccc(O)cc12)NC1CCc2cc(F)ccc2C1Cc1ccc(C(F)(F)F)cc1` (centres undefined), the inhibition constant Ki in assay [1] came out at 22 nM. Also, in assay [2], the IC50 is 360 nM.

In assay [1], `COc1ccc(C(C)CNC(=O)Nc2cccc3cnccc23)cc1` (centres undefined) registered a Ki of 1290 nM. Moreover, in assay [2], the IC50 stood at 680 nM.

As for `O=C(Nc1cccc2cnccc12)NC1CCc2ccccc2C1Cc1ccccc1` (centres undefined), the affinity in assay [1], expressed as Ki, was 4 nM. The IC50 in assay [2] turned out to be 20 nM.

The compound `COc1ccc2c(c1)CCC(NC(=O)Nc1cccc3cnccc13)C2Cc1ccccc1` (centres undefined) returned a Ki in assay [1] of 3 nM. In addition, the IC50 in assay [2] was found to be 25 nM.

For the compound `COc1ccc(C(CNC(=O)Nc2cccc3cnccc23)Cc2cccnc2)cc1` (centres undefined), in assay [1], the Ki worked out at 578 nM. Besides, the half-inhibitory concentration (IC50) in assay [2] stood at 184 nM.

In assay [1], `COc1ccc(C(CNC(=O)Nc2cccc3cnccc23)Cc2ccccc2)cc1` (centres undefined) displayed a Ki of 6 nM. Also, the half-maximal inhibitory concentration (IC50) in assay [2] was found to be 14 nM.

`O=C(NCC(Cc1ccccc1)c1ccc(F)cc1)Nc1cccc2cnccc12` (centres undefined) gave a Ki in assay [1] of 8 nM. Further, the IC50 in assay [2] was 5 nM.

`O=C(Nc1cccc2cnccc12)NC1CCc2cc(F)ccc2C1Cc1ccccc1` (centres undefined) returned a Ki in assay [1] of 4 nM. For the same compound, the IC50 in assay [2] was 12 nM.

For `O=C(Nc1cccc2cnccc12)NC1CCc2cc(Br)ccc2C1Cc1ccccc1` (centres undefined), the Ki in assay [1] was determined as 2 nM. Moreover, the IC50 in assay [2] is 17 nM.

`COc1ccc2c(c1)CCC(NC(=O)Nc1cccc3cnccc13)C2Cc1ccc(Br)cc1` (centres undefined) showed a Ki in assay [1] of 1 nM. The IC50 in assay [2] turned out to be 22 nM.

Regarding `O=C(Nc1cccc2cnccc12)NC1CCc2cc(F)ccc2C1Cc1ccc(C(F)(F)F)cc1` (centres undefined), the Ki in assay [1] turned out to be 1 nM. For the same compound, the IC50 in assay [2] was found to be 10 nM.

On to `O=C(Nc1cccc2cnccc12)NC1CCc2cc(Cl)ccc2C1Cc1ccccc1` (centres undefined), for which the affinity in assay [1] corresponds to a Ki of 11 nM. In addition, in assay [2], the IC50 worked out at 63 nM.

For `O=C(Nc1cccc2cnccc12)NC1CCc2ccc(Cl)cc2C1Cc1ccccc1` (centres undefined), the Ki in assay [1] was determined as 5 nM. In addition, the IC50 in assay [2] came out at 86 nM.

As for `O=C(NCC(Cc1cccc(C(F)(F)F)c1)c1ccc(F)cc1)Nc1cccc2cnccc12` (centres undefined), in assay [1], affinity was put at a Ki of 20 nM. The half-maximal inhibitory concentration (IC50) in assay [2] was found to be 19 nM.

Compound `O=C(Nc1cccc2cnccc12)NC1CCc2cc(F)ccc2C1Cc1cccs1` (centres undefined) had a Ki in assay [1] of 4 nM. Moreover, the IC50 in assay [2] was determined as 140 nM.

For the compound `C=CCC1c2ccc(F)cc2CCC1NC(=O)Nc1cccc2cnccc12` (centres undefined), affinity in assay [1] was put at a Ki of 2 nM. Moreover, the IC50 in assay [2] is 100 nM.

Regarding `COc1ccc2c(c1)CCC(NC(=O)Nc1cccc3ccc(O)cc13)C2Cc1ccccc1` (centres undefined), affinity in assay [1] was put at a Ki of 10 nM. For the same compound, the IC50 in assay [2] is 60 nM.

`COc1cc2c(cc1OC)C(Cc1ccccc1)C(NC(=O)Nc1cccc3cnccc13)CC2` (centres undefined) gave a Ki in assay [1] of 20 nM. The IC50 in assay [2] was found to be 230 nM.

In assay [1], `O=C(NCC(Cc1ccccc1)c1ccc(C(F)(F)F)cc1)Nc1cccc2cnccc12` (centres undefined) returned a Ki of 4 nM.

The compound `COc1ccc2c(c1)CCC(NC(=O)Nc1cccc3cnccc13)C2Cc1ccc(C#N)cc1` (centres undefined) showed a Ki in assay [1] of 17 nM. Also, the IC50 in assay [2] turned out to be 21 nM.

As for `COc1ccc2c(c1)CCC(NC(=O)Nc1cccc3cnccc13)C2Cc1cccnc1` (centres undefined), in assay [2], the concentration for half-maximal inhibition (IC50) was more than 1000 nM.

On to `N#CCC1c2ccc(Cl)cc2CCC1NC(=O)Nc1cccc2cnccc12` (centres undefined), for which the half-maximal inhibitory concentration (IC50) in assay [2] is more than 1000 nM.

In assay [1], `O=C(Nc1cccc2cnccc12)NC1CCc2c(Cl)cccc2C1Cc1ccccc1` (centres undefined) came in with a Ki of 2 nM. In addition, the IC50 in assay [2] is 16 nM.

Compound `COc1ccc2c(c1)CCC(NC(=O)Nc1cccc3cnccc13)C2Cc1cccc(Cl)c1` (centres undefined) gave a Ki in assay [1] of 2 nM. The IC50 in assay [2] is 13 nM.

Compound `O=C(Nc1cccc2cnccc12)NC1CCc2cc(F)ccc2C1Cc1ccoc1` (centres undefined) displayed a Ki in assay [1] of 16 nM. Besides, the IC50 in assay [2] came out at 83 nM.

On to `COc1ccc2c(c1)CCC(NC(=O)Nc1cccc3cnccc13)C2Cc1ccc(C(F)(F)F)cc1` (centres undefined), for which, in assay [1], the affinity corresponds to a Ki of 2 nM. In assay [2], the IC50 was 2 nM.

For the origin of these results see ChEMBL document CHEMBL1140534, “Heteroaryl beta-tetralin ureas as novel antagonists of human TRPV1” (Bioorg Med Chem Lett, 2007).
